The target of assay [1] is Adenosine receptors; A1 & A3 (Homo sapiens) (UniProt P30542+P0DMS8). Nature of the assay: Selectivity ratio (hA1/hA3). It counts as protein assay.
Assay [2] deals with T1, Adenosine receptor A3 (Homo sapiens, UniProt P0DMS8).
T1 sequence (P0DMS8 whole entry): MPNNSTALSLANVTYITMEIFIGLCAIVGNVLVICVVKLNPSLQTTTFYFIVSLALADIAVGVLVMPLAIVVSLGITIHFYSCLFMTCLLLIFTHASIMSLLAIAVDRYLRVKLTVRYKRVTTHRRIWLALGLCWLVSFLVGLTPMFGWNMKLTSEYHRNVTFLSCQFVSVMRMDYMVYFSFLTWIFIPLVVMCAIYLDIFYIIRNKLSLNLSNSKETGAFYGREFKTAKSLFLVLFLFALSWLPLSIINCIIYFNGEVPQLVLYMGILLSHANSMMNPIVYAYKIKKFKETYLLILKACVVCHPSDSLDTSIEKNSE
Briefly: Displacement of [3H]MRE3008-F20 from human Adenosine A3 receptor expressed in HEK cells; range 0.11-0.18. Type of assay: cell-based, HEK293. (In general: Displacement assays read how much labelled ligand stays bound in the presence of the test substance.)

In assay [3] the target is T2, Adenosine receptor A2a (Homo sapiens, UniProt P29274). Briefly: Displacement of [3H]SCH-58261 from human Adenosine A2A receptor expressed in HEK293 cells; range 23-40. It counts as cell-based.
T2 sequence (P29274 whole entry): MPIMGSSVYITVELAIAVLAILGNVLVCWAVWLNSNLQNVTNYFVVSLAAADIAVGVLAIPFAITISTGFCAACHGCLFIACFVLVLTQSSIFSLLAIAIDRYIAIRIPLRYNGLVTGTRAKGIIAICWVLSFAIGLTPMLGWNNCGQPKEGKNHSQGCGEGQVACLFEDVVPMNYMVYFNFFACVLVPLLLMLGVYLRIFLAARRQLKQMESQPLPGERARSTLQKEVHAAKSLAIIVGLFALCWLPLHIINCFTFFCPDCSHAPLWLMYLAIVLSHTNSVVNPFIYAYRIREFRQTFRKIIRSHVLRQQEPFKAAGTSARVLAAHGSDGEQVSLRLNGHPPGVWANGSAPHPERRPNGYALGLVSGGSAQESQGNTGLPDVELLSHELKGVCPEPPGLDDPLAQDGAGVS
The target of assay [4] is T3, Adenosine receptor A1 (Homo sapiens, UniProt P30542).
T3 sequence (P30542 whole entry): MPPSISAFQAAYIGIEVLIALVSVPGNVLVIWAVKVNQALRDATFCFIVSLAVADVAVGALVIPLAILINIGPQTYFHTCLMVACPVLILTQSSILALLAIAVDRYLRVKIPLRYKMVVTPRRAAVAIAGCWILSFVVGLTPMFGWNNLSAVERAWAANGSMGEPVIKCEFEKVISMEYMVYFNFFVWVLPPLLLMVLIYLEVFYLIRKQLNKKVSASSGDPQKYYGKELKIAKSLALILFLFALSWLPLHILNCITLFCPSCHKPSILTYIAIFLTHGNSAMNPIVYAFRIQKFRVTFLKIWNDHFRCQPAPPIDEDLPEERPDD
Nature of the assay: Displacement of [3H]DPCPX from human Adenosine A1 receptor expressed in CHO cells; range 248-276. It counts as cell-based.

In assay [5] the target is Adenosine receptors; A2b & A3 (Homo sapiens) (UniProt P29275+P0DMS8). Nature of the assay: Selectivity ratio (h2B/hA3). Type of assay: protein assay.
Assay [6] concerns the target T4, Adenosine receptor A2b (Homo sapiens, UniProt P29275).
T4 sequence (P29275 whole entry): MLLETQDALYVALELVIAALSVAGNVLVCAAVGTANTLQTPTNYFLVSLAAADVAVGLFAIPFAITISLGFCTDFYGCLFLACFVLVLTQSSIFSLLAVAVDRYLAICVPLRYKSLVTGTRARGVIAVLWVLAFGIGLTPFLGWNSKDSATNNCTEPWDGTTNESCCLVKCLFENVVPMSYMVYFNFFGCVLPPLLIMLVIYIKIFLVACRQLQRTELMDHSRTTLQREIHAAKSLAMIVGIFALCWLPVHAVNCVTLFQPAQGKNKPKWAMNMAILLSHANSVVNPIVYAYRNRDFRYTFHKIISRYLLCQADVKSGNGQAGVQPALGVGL
Briefly: Displacement of [3H]DPCPX from human Adenosine A2B receptor expressed in HEK293 cells; range 118-146. Type of assay: cell-based. Put shortly: (§1)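 Competition binding on membranes of HEK-293 cells carrying recombinant human A2B receptor. Incubation 60 min at 25 °C in 50 mM Tris HCl pH 7.4 with 10 mM MgCl2, 1 mM EDTA, 0.1 mM benzamidine and 2 IU/mL adenosine deaminase. Radioligand 40 nM [3H]DPCPX, at least six to eight test concentrations. NECA defined nonspecific binding. Bound ligand separated on glass-fibre filters and counted; n = 3-6.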

Assay [7] addresses T3, Adenosine receptor A1. Briefly: Displacement of [3H]DPCPX from human Adenosine A1 receptor expressed in CHO cells; range 525-691. Type of assay: cell-based.
Assay [8] deals with T1, Adenosine receptor A3. Briefly: biochemical.
The target in assay [9] is T2, Adenosine receptor A2a. Nature of the assay: Displacement of [3H]SCH-58261 from human Adenosine A2A receptor expressed in HEK293 cells; range 312-515. It counts as cell-based.
Assay [10] deals with T4, Adenosine receptor A2b. Briefly: Displacement of [3H]DPCPX from human Adenosine A2B receptor expressed in HEK293 cells; range 89-116. It counts as cell-based. Put shortly: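 Membranes from HEK-293 cells with human recombinant A2B receptor. Incubation 60 min at 25 °C in 50 mM Tris HCl, 10 mM MgCl2, 1 mM EDTA, 0.1 mM benzamidine, pH 7.4, with 2 IU/mL adenosine deaminase and 40 nM [3H]DPCPX. At least six to eight test concentrations. Nonspecific binding defined with NECA. n = 3-6.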

Assay [11] deals with T3, Adenosine receptor A1. Briefly: Displacement of [3H]DPCPX from human Adenosine A1 receptor expressed in CHO cells; range […]. It counts as cell-based. Put shortly:
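Competition binding on membranes of CHO cells stably expressing human A1 receptor, resuspended in 50 mM Tris HCl pH 7.4. Incubation 120 min at 25 °C with 1 nM [3H]DPCPX, 50 µg protein per assay and at least six to eight test concentrations. CHA defined nonspecific binding. Bound ligand separated on glass-fibre filters and counted; n = 3-6.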

Assay [12] concerns the target T4, Adenosine receptor A2b. Briefly: Displacement of [3H]DPCPX from human Adenosine A2B receptor expressed in HEK293 cells; range 67-141. It counts as cell-based. Put shortly:
as §1

Assay [13] deals with T1, Adenosine receptor A3. Briefly: Displacement of [3H]MRE3008-F20 from human Adenosine A3 receptor expressed in HEK cells; range 0.23-0.40. It counts as cell-based, HEK293.
Assay [14] deals with T2, Adenosine receptor A2a. Nature of the assay: Displacement of [3H]SCH-58,261 from human Adenosine A2A receptor expressed in HEK293 cells; range 122-187. Type of assay: cell-based.
The target of assay [15] is T2, Adenosine receptor A2a. Nature of the assay: biochemical.
The target of assay [16] is T1, Adenosine receptor A3. Nature of the assay: Displacement of [3H]MRE3008-F20 from human Adenosine A3 receptor expressed in HEK cells; range 0.13-0.20. It counts as cell-based, HEK293.
Assay [17] concerns the target T1, Adenosine receptor A3. Nature of the assay: Inhibition of IB-MECA agonist-mediated cAMP production in membranes of CHO cells expressing human Adenosine A3 receptor. Type of assay: functional, cell-based. Put shortly: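 Human A3-CHO membranes (in 50 mM Tris HCl, 10 mM MgCl2, 1 mM EDTA, pH 7.4) were preincubated for 10 min at 37 °C with 5 µM GTP, 0.5 mM Ro 20-1724 and 2.0 IU/mL adenosine deaminase. IB-MECA (100 nM) or antagonist was then added with 1 mM ATP and forskolin for 10 min. The reaction was stopped by 2 min boiling. cAMP was measured by [3H]cAMP competitive protein binding using beef adrenal binding protein, 150 min at 4 °C.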

The target in assay [18] is T3, Adenosine receptor A1. Nature of the assay: biochemical.
Assay [19] concerns the target T4, Adenosine receptor A2b. Nature of the assay: biochemical.

Our source for the Ratio, Ki and IC50 values is ChEMBL document CHEMBL1136016, “Synthesis, biological activity, and molecular modeling investigation of new pyrazolo[4,3-e]-1,2,4-triazolo[1,5-c]pyrimidine derivatives as human A(3) adenosine receptor antagonists” (J Med Chem, 2002).

As for `CCn1cc2c(nc(NC(=O)Nc3ccc(C)cc3)n3nc(-c4ccco4)nc23)n1`, the Ratio in assay [1] came out at 1870; in assay [5] it was 943. Besides, the Ki – broadly, a dissociation constant, usually derived from enzyme kinetics or from competition with a known ligand – was determined as 0.00014 µM in assay [2], 0.03 µM in assay [3], 0.262 µM in assay [4] and 0.132 µM in assay [6].
Regarding `CCCCn1cc2c(nc(NC(=O)Cc3ccccc3)n3nc(-c4ccco4)nc23)n1`, the Ki in [7] is 0.602 µM; in [8] it was 0.00111 µM; in [9], 0.4 µM; in assay [10], 0.101 µM. Further, the Ratio in assay [1] came out at 542; in assay [5], 91.
For the compound `CCn1cc2c(nc(NC(=O)Nc3ccccc3Cl)n3nc(-c4ccco4)nc23)n1`, the Ki in [11] turned out to be 0.348 µM; in assay [12], 0.097 µM; in [13], 0.0003 µM; in assay [14], 0.15 µM. Also, the Ratio in assay [1] was determined as 1160; in [5], 323.
`Cn1cc2c(nc(NC(=O)Nc3ccccc3)n3nc(-c4ccco4)nc23)n1`: the Ratio in [1] turned out to be 3710; in [5], 1390. Besides, the Ki is 0.381 µM in assay [15], 0.00016 µM in [16], 0.594 µM in assay [18] and 0.222 µM in [19]. In assay [17], the IC50 (as a rule, the concentration that gives 50% inhibition) amounted to 0.002 µM.
